Source: PubChem BioAssay
This is a sample that favours compounds with a hit; in the whole collection about 3.7% have one here.
KCC2 mod – modulators of human KCC2 chloride dependent transport; Q9H2X9; KCC2 cells, thallium flux FluoZin-2 fluorescence; B-score of Tl+ flux slope (higher = more flux/activation; lower = inhibition) at 10 µM; 190,000 tested, 2.2% active;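 active means thallium flux slope and its plate-corrected score both differing from the plate sample mean at a set confidence after two filtering rounds, in either direction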;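 further: slope of fluorescence scaled to starting intensity during 10 to 20 s after thallium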
NPY-Y1 PAM-ag – potentiates or activates human NPY-Y1 receptor; P25929; NPY-Y1 expressing cells, potentiator/agonist activation; activation, % at 3.6 µM; 220,000 tested, 0.37% active; in the data active means activation above about 33%, passing the limit was not always enough;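 further: cells stimulated with NPY at EC10 then isoproterenol at EC100; 0% = low agonist plus stimulus and 100% = saturating agonist plus stimulus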
Target sequence (P25929 whole entry, looked up): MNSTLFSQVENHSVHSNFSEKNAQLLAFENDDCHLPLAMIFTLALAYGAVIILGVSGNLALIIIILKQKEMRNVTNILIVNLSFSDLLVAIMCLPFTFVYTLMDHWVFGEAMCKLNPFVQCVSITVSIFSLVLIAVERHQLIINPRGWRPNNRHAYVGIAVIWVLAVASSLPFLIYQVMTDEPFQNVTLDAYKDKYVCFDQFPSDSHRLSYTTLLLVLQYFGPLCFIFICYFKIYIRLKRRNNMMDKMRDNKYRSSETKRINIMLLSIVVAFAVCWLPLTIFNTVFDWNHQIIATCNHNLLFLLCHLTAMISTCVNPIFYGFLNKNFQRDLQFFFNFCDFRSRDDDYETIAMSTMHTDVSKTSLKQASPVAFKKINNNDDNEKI
Furin inhibitor – blocks human furin protease activity; purified furin, fluorogenic substrate cleavage; inhibition, % at 20 µM or 30 µM; P09958; 220,000 tested, 0.061% active; in the data active means inhibition above about 25%
NPY2 pot ag – potentiates or activates human NPY-Y2 receptor | cells expressing NPY-Y2, potentiator/agonist read-out | 220,000 tested, 0.45% active | activation, % at 3.6 µM | P49146 | AID 1359; in the data active means activation above about 27%;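 further: cells stimulated with NPY near EC25 plus isoproterenol at EC100; 0% = vehicle plus submaximal agonist and 100% = vehicle plus saturating agonist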
NPY Y2 blocker – blocks the human neuropeptide Y Y2 receptor | P49146 | NPY-Y2 expressing cells, antagonist mode | inhibition, % at 2.7 µM | 140,000 tested, 0.99% active | AID 793; in the data active means inhibition above about 17%;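 further: 0% = vehicle with agonist challenge and 100% = reference antagonist with challenge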
NPY Y1 blocker – NPY-Y1 (human) receptor antagonism; inhibition, % at 3.6 µM; AID 1040; 200,000 tested, 1% active; HEK293-CNG Y1 cells, membrane potential fluorescence; NPY at EC95, then isoproterenol; P25929;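 active means inhibition above the campaign mean inhibition of all tested compounds plus 3 SD, cut at about 20% in these data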;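 further: 0% = DMSO wells given NPY plus isoproterenol and 100% = isoproterenol alone without NPY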
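Material: HEK293 Y1/CNG channel cell line; also added: NPY (25 nM), isoproterenol (1 µM), Ro 20-1724 (25 µM); doses: one concentration, 3.6 µM, in 0.4% DMSO; schedule: compound incubation 1 h at room temperature, readout 45 min post-stimulation; technique: membrane potential fluorescence; measure: fluorescence ratio normalized to % inhibition between controls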
KCC2 sec1 – KCC2 (human) modulation, secondary assay; shares compounds with KCC2 mod; HEK293-KCC2, thallium flux, FluoZin2 fluorescence; stronger effect = higher value; normalised thallium flux (F/F0 slope) at 10 µM; 3,700 tested, 15% active; AID 1713;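 active means thallium flux slope above the same plate's solvent-only control mean plus 3 SD; inconclusive means the two replicate wells disagree; inactive means no significant difference from solvent-only control wells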
KCC2 bumet counter – thallium flux despite bumetanide block in KCC2 cells, secondary assay 3. AID 1714. shares compounds with KCC2 mod. HEK293-KCC2 + bumetanide/ouabain, thallium flux FluoZin2; stronger effect = higher value. 3,700 tested, 49% active. normalized thallium flux at 10 µM;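 active means thallium entry rate above the same plate's blocked-transporter control wells by more than 3 SD; inconclusive means the two repeat wells disagree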;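 further: raw slope of fluorescence over initial fluorescence between 10 and 20 s after thallium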
KCC2 sec2 – KCC2 (human) modulation, second secondary assay | AID 1715 | 3,700 tested, 23% active | HEK293-KCC2, thallium flux FluoZin2 fluorescence; actives lie on both sides; F/F0 rise rate, 10–20 s post-thallium | shares compounds with KCC2 mod | normalized thallium flux at 10 µM;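 active means thallium flux slope more than 3 SD above or below the plate's solvent-only control mean, mostly below; inconclusive means the two repeat wells disagreed; inactive means no significant shift from solvent-only controls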;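 further: raw slope with 0.1% DMSO as baseline and bumetanide as block control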
HEK counter1 – parental HEK flux effect, counter-screen. thallium flux rate (normalised fluorescence) at 10 µM. shares compounds with KCC2 mod. 3,700 tested, 46% active. HEK293 parental cells, thallium flux FluoZin2, ouabain; baseline-ratio fluorescence slope, 10–20 s after thallium. AID 1716;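 active means thallium flux rate significantly above the same plate's solvent-only control wells, beyond their mean plus 3 SD; inconclusive means the two replicate wells gave conflicting results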
KCC2 retest ouab – KCC2 (human) modulation, ouabain retest; shares compounds with KCC2 mod; HEK293-KCC2, thallium flux FluoZin2 fluorescence; bidirectional: low = inhibitor, high = activator; raw Tl+ flux slope (below DMSO = inhibition, above = activation) at 10 µM; 3,700 tested, 48% active;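 active means thallium flux slope beyond 3 SD from same-plate DMSO control mean in most replicates, usually higher, sometimes lower; inconclusive means repeat tests gave conflicting results; inactive means no significant difference from controls in most replicates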;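 further: slope of initial-normalized fluorescence between seconds 10 and 20 after thallium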
HEK293 Tl flux2 – counter-screen for KCC2 modulators: effect in parental HEK293 cells; thallium flux FluoZin-2 fluorescence slope; AID 1718; thallium flux slope at 10 µM; shares compounds with KCC2 mod; 3,700 tested, 33% active;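 active means thallium flux slope above the same plate's solvent-control mean plus 3 SD in both duplicate wells; inconclusive means duplicate wells that disagreed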;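 further: run without ouabain in cells lacking the KCC2 cotransporter; slope of fluorescence scaled to its starting value between 10 and 20 s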
* = called active by the depositor; ? = inconclusive; . = not tested or not shown.

SMILES	KCC2 mod	NPY-Y1 PAM-ag	Furin inhibitor	NPY2 pot ag	NPY Y2 blocker	NPY Y1 blocker	KCC2 sec1	KCC2 bumet counter	KCC2 sec2	HEK counter1	KCC2 retest ouab	HEK293 Tl flux2
O=C(CN1CCN(S(=O)(=O)c2ccccc2)CC1)Nc1ccc2c(c1)CCC2	6.2*	-4	-20	5	0	0	0.0065	0.0048	?	0.0076	0.017	0.011
CCCCOc1ccc(C2C(=O)N(C3CCCCC3)CC(=O)N2CC2CCCO2)cc1 (stereo unspecified)	0.9	-8	-6	-6	0	4	.	.	.	.	.	.
Cc1ccc(N=Nc2c(O)n(CN3CCOCC3)c3ccccc23)cc1	.	-9	-29	-8	0	3	.	.	.	.	.	.
COC(=O)c1cc(OC)c(OC)cc1NC(=O)c1ccc(C)o1	.	-17	-24	-3	0	4	.	.	.	.	.	.
Cc1sc2nc(SCC(=O)OC(C)C)n(C)c(=O)c2c1C	.	-5	-16	7	-1	-3	0.0077	0.014*	0.035	0.015*	0.026*	0.018*
Cc1cc(/C=C2\SC(=S)NC2=O)c(C)n1-c1cccc(O)c1	-0.73	32	-14	2	.	.	.	.	.	.	.	.
CC(C)(C)SCCNC(=O)/C=C/c1cccc([N+](=O)[O-])c1	3.7*	11	-7	-5	3	0	0.0093	0.0063	0.033	0.0047	0.02	0.011
COCC(=O)N(c1ccccc1)C(C)C(=O)OC (stereo unspecified)	-0.57	0	-16	4	.	6	.	.	.	.	.	.
FC(F)(F)c1ccccc1NC(=S)N/N=C1\CC2CC=CC12 (stereo unspecified)	13*	-24	-19	-2	.	2	?	0.037*	0.04*	0.02*	0.029*	0.023*
CCCCCCn1c(-c2cccs2)n[nH]c1=S	46*	-4	-17	-10	.	2	0.0061	0.084*	0.068*	0.063*	0.067*	0.057*
CCN(CC)CCn1c(=S)[nH]c2ccccc2c1=O	0.89	5	-18	14	1	5	.	.	.	.	.	.
O=C(/C=C/c1ccco1)N1CCN(c2ncccn2)CC1	0.33	0	-20	-13	2	3	.	.	.	.	.	.
O=C(/C=C/c1ccco1)N1CCC(Cc2ccccc2)CC1	-4.9*	-3	-8	-1	.	1	0.007	0.005	0.021*	0.0074	0.014*	0.0099
CCc1nc(N)c(C#N)c(-c2ccc(O)c(OC)c2)c1C	-2.9	-5	-18	4	3	5	.	.	.	.	.	.
COc1ccc(CCN2C(=NC(C)=O)SC3CS(=O)(=O)CC32)cc1OC (stereo unspecified)	0.17	-18	-19	4	.	.	.	.	.	.	.	.
COc1ccccc1-c1nnc2sc(COc3ccc(F)cc3)nn12	-3.9*	5	-16	9	2	4	0.0066	0.0048	?	0.0059*	0.015*	?
CCOc1ccc(NC(=O)C2C3CCC4C(CCC32)C4(Cl)Cl)cc1 (stereo unspecified)	-0.27	0	-15	8	.	7	.	.	.	.	.	.
CCOC(=O)COc1c(/C=N\O)cc(Cl)cc1OC	1.2	-6	-4	0	.	-4	.	.	.	.	.	.
